Results taken from article PMC9643156 (Acta Pharmaceutica Sinica. B, 2022).

Experiments:
[1] = test system: LNCaP, 22RV1 and LNCaP-ENZR cells; assay: Viability screen of 197 compounds in PCa cells; assay type: cell-based; conditions: 20 μmol/L, 72 h, 22RV1, LNCaP-ENZR cells
[2] = test system: 22RV1 orthotopic xenografts; assay: 22RV1 orthotopic xenografts; assay type: in vivo, BALB/c-nude mice; conditions: LLU-206 25 mg/kg i.v.; ENZ 10 mg/kg p.o.
Procedure, shortened: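 Mice aged 6–8 weeks carried 22RV1 tumours implanted orthotopically in the prostate. Tumour growth was followed by bioluminescence imaging and analysed as average fluorescence values, n = 6 per group. Relative tumour weight was recorded at the end. Paraffin-embedded tumours were H&E-stained and stained for Ki-67 by IHC; Ki-67 and necrotic area were quantified by image analysis. Data are mean ± SEM, one-way ANOVA with Tukey.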

[3] = test system: LNCaP-ENZR xenografts; assay: LNCaP-ENZR subcutaneous xenografts; assay type: in vivo, NOD-SCID mice; conditions: LLU-206 10, 25 mg/kg via tail vein; ENZ 10 mg/kg by gavage

SMILES	anti-PCa activity / inhibition of proliferation in the viability screen [1]	growth of 22RV1 orthotopic xenografts [2]	antitumor activity in LNCaP-ENZR xenografts (tumor volume, tumor weight, serum PSA) [3]
CNC(=O)c1ccc(N2C(=S)N(c3cnc(C#N)c(C(F)(F)F)c3)C(=O)C23CCC3)cc1F [ARN-509, apalutamide]	no significant inhibition	–	–
CNC(=O)c1ccc(N2C(=S)N(c3ccc(C#N)c(C(F)(F)F)c3)C(=O)C2(C)C)cc1F [ENZ, Enzalutamide]	–	exhibited resistance	completely resistant
CC(O)c1cc(C(=O)N[C@@H](C)Cn2ccc(-c3ccc(C#N)c(Cl)c3)n2)[nH]n1 (stereo partly shown) [ODM-201, darolutamide]	no significant inhibition	–	–
